# Only some compounds are listed: those with a hit (about 2.2% of all), similar ones and a draw of the others.
# NR2E3 ag-1: human photoreceptor-specific nuclear receptor agonism | CHO-S Gal4-NCOR/VP16-NR2E3 two-hybrid, luciferase | Q9Y5X4 | 360,000 compounds, 0.35% hits | inhibition of corepressor binding, % at 3.98 µM | AID 602229;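 active means inhibition above the mean of all tested compounds plus 3 SD, cut at about 70% in these data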;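 further: 0% = DMSO with NR2E3 transfected cells and 100% = cells lacking NR2E3 construct; higher means lower luciferase signal from less NR2E3 corepressor binding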
# Target sequence (Q9Y5X4 whole entry, looked up, the tested form may be a part): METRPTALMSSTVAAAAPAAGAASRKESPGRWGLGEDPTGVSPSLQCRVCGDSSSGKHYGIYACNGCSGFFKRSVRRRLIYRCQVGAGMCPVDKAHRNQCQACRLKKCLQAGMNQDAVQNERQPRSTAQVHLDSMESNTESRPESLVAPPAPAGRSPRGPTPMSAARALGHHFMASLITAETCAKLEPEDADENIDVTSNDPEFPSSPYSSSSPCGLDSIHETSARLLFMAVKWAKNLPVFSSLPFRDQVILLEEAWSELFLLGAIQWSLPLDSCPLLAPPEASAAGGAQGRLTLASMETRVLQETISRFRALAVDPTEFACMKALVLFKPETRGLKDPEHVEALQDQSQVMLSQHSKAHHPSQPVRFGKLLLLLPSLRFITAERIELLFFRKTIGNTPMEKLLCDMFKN
# HIV Env fusion: inhibitors of HIV Env-mediated cell fusion; inhibition, % at 12.3 µM; 360,000 compounds, 1.1% hits; HeLa-JRFL Env/CEM21 cell fusion, luciferase; AID 651610;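 active means mean replicate inhibition score of at least 50 and every replicate individually at or above 50; inconclusive means only one of the two criteria met; inactive means mean below 50 and not all replicates reaching 50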;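 further: 0% = plate neutral controls and 100% = maraviroc near 300 nM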
# GalR3 antagonist: antagonists of human GalR3; O60755; HEK293 GalR3-CNG cAMP membrane potential fluorescence; galR3 body fused to GalR1 C-terminus; inhibition, % at 3 µM; 360,000 compounds, 0.44% hits; AID 651719;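 active means inhibition above the screen-wide average plus 3 SD, cut at about 13% in these data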;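 further: forskolin and galanin both at EC90 stimulate the cells; cAMP rise reported by CNG channel membrane potential dye signal; 0% = forskolin plus galanin with DMSO and 100% = forskolin alone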
# Target sequence (O60755 1-299 limits assumed): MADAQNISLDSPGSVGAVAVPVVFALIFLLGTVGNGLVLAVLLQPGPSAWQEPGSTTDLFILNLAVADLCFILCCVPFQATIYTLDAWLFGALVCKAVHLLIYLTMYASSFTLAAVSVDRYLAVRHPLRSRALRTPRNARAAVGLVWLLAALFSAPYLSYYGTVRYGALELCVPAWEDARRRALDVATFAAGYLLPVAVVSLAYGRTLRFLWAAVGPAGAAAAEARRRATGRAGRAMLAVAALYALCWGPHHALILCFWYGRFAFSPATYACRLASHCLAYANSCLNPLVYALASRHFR
# NR2E3 ag-2: NR2E3 (human) agonism. GST-NR2E3/biotin-RetCOR TR-FRET, 1536-well. inhibition of corepressor binding, % at 4.78 µM. 320,000 compounds, 0.12% hits. AID 2300;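 active means percent inhibition above the cutoff of mean plus 3 SD of all tested compounds, set per screening campaign, cut at about 20% in these data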;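 further: 0% = DMSO wells and 100% = biotin wells as full block of FRET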
#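 System: GST-tagged NR2E3 plus biotinylated RetCOR corepressor; Amount: 1.35 nM GST-tagged NR2E3 final; Dosing: single nominal compound dose of 4.8 µM; Schedule: 5 h incubation at 4 °C; Technique: TR-FRET with europium anti-GST and streptavidin-D2, 340 nm excitation; Controls: biotin wells as high control, 0.6% DMSO wells as low control.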
# V-ATPase pHluor: yeast V-ATPase proton transport regulation by pHLuorin; S. cerevisiae, pHLuorin cytosolic pH fluorescence; response, % at 10 µM; 350,000 compounds, 0.37% hits; in the data active means response mostly above about 7.3%, no sharp cut-off; inactive means mostly below about 5.4%; further: actives read high
# FXN GAA850 act: increases GAA850 frataxin promoter reporter activity; activation, % at 6 µM; 360,000 compounds, 0.56% hits; AID 540364; HEK293 lucGAA850 FXN promoter luciferase reporter, 24 h; percent of 10 µM SAHA response;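 active means activation above the average of all compounds screened plus 3 SD, cutoff fixed separately per campaign, cut at about 7.5% in these data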;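 further: 0% = DMSO wells and 100% = 10 µM SAHA wells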
# NR2E3 ag conf: NR2E3 agonism confirmed in two-hybrid assay; shares compounds with NR2E3 ag-1; CHO-S mammalian two-hybrid NR2E3-NCOR, luciferase luminescence; inhibition, % at 3.98 µM; 2,300 compounds, 51% hits; AID 624378;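 active means average inhibition above a cutoff equal to the mean inhibition of all tested compounds plus one SD, cut at about 70% in these data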;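 further: 0% = DMSO in NR2E3 cells and 100% = DMSO in cells lacking NR2E3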
# GAL4-VP16 luc: GAL4-VP16 reporter inhibition in NR2E3 agonist counterscreen; inhibition, % at 3.98 µM; CHO-S GAL4-VP16 luciferase reporter, luminescence; AID 624379; shares compounds with NR2E3 ag-1; 2,300 compounds, 29% hits;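 active means mean inhibition above a cutoff equal to the average over all tested compounds plus one standard deviation, cut at about 70% in these data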;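 further: luciferase from a UAS reporter driven by GAL4-VP16 transactivation; 0% = DMSO with VP16-transfected cells and 100% = DMSO with cells lacking VP16; higher means less reporter light so more repression of VP16 activity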
# Starred values were filed as active, the others as inactive; i = inactive; ? = inconclusive; / = not tested or not shown; [ ] = remark or other dose.
SMILES,NR2E3 ag-1,HIV Env fusion,GalR3 antagonist,NR2E3 ag-2,V-ATPase pHluor,FXN GAA850 act,NR2E3 ag conf,GAL4-VP16 luc
COc1ccc(NC(=O)N(C)C[C@@H]2OCCCC[C@H](C)Oc3ccc(NC(=O)CCC(F)(F)F)cc3C(=O)N([C@H](C)CO)C[C@@H]2C)cc1,/,5[16.7 µM],/,/,/,/,/,/
COc1ccc(NC(=O)Nc2ccc(Cc3ccncc3)cc2)c(OC)c1,51,-5,-5,1,-1,2,29,15
COc1ccc(S(=O)(=O)N2CCCN(CC(=O)Nc3cc(NC(C)=O)ccc3OC)CC2)cc1,0,/,-2,-1,6,0,/,/
CC(C)C[C@@H](CN1CCC[C@@H]1CN1C(=S)NC[C@@H]1Cc1ccc(O)cc1)N1C[C@H](Cc2ccc(O)cc2)N(CC2CCCCC2)C1=S,54,32,-4,/,/,/,14,19
COc1ccc(C)cc1S(=O)(=O)Nc1cc2c3c(c1)CCN3C(=O)CC2,-8,-12,-2,3,-3,2,/,/
C[C@@H]1CN([C@H](C)CO)C(=O)c2cccc(NC(=O)NC3CCCCC3)c2O[C@@H]1CN(C)Cc1ccc2c(c1)OCO2,/,3[16.7 µM],/,/,/,/,/,/
CCOc1ccccc1-n1c(SCC(=O)Nc2ccccc2C(=O)O)nc2ccccc2c1=O,50,-16,-7,3,2,-9,48,15
Nc1ncnc2c(C3OC(CO)C(O)C3O)c[nH]c12 (stereo not given),103*,95*,-6,/,-2,-15,101*,99*
CN(C)c1ccc2c(c1)[C@H]1C[C@@H](CC(=O)NCC3CC3)O[C@@H](CO)[C@H]1O2,/,-7[16.7 µM],/,/,/,/,/,/
C#CCn1c2ccccc2c2nc3ccccc3nc21,-141,-29,-11,-5,1,6,/,/
Cc1ccc2nc(N3C(=O)CNC3=S)sc2c1,49,3,0,5,-6,4,-172,-190
Cc1ccc(S(=O)(=O)N2[C@@H](c3ccc(Cl)c(Cl)c3)C(C(=O)O)=C[C@H]2C(C)(C)C)cc1,62,/,/,/,0,-2,41,34
O=S(=O)(c1ccc(Cl)cc1)N1CCN(c2ncnc3sccc23)CC1,95*,4,-10,/,-1,1,94*,72*
CC(C)C(Sc1nc(-c2ccccc2)cc(-c2ccccc2)c1C#N)C(=O)O (stereo not given),58,34,-4,4,0,6,63,33
Cc1ccccc1S(=O)(=O)N1[C@@H](c2ccc(Cl)cc2)C(C(=O)O)=CC[C@H]1c1ccc(Cl)cc1,65,4,-6,/,0,0,27,19
COc1ccc(S(=O)(=O)N(C)C[C@@H]2OCCCC[C@H](C)Oc3ccc(NC(=O)NC4CCCCC4)cc3C(=O)N([C@@H](C)CO)C[C@H]2C)cc1,/,-7[16.7 µM],/,/,/,/,/,/
O=C(c1cc(COc2c(F)cccc2F)on1)N1CCC(c2ccncc2)CC1,62,-10,11,2,-3,0,83*,73*
Cc1ccc(OCc2cc(C(=O)N3CCC(Oc4cccnc4)CC3)no2)cc1C,97*,2,0,1,2,0,91*,70
C[C@@H]1CN([C@H](C)CO)C(=O)Cc2cc(NS(=O)(=O)c3ccc(Cl)cc3)ccc2O[C@H]1CN(C)Cc1ccc(Cl)c(Cl)c1,/,5[16.7 µM],/,/,/,/,/,/
CCc1ccc(N=c2c([N+](=O)[O-])nn(-c3ccc4c(c3)OCCO4)n2O)cc1,-76,2,-4,-3,3,-1,/,/
CS(=O)(=O)N1[C@@H](C#N)[C@H](c2ccc(C#Cc3cccc(F)c3)cc2)[C@@H]1CO,/,-13[16.7 µM],/,/,/,/,/,/
C[C@H](CO)N1C[C@H](C)[C@H](CN(C)C(=O)Nc2ccc3c(c2)OCO3)OCCCC[C@H](C)Oc2ccc(NS(=O)(=O)c3ccccc3)cc2C1=O,/,-28[16.7 µM],/,/,/,/,/,/
Cc1ccc(-c2csc(N3CCC(NS(=O)(=O)c4ccc5c(c4)OCCO5)CC3)n2)cc1,89*,?,-6,0,5,0,99*,89*
CCN(CC(=O)Nc1c(F)cccc1F)C(=O)c1ccc(N2CCCCC2)c([N+](=O)[O-])c1,57,/,-1,-2,1,-1,34,39
COc1ccc(Oc2nc(-c3ccccn3)ncc2OC)cc1,73*,6,-4,1,0,1,21,-26
SMILES,NR2E3 ag-1,HIV Env fusion,GalR3 antagonist,NR2E3 ag-2,V-ATPase pHluor,FXN GAA850 act,NR2E3 ag conf,GAL4-VP16 luc
CO[C@@H]1CN(C)C(=O)c2ccc(NC(=O)c3nc4ccccc4s3)cc2OC[C@@H](C)NC[C@@H]1C,/,-1[16.7 µM],/,/,/,/,/,/
Nc1ccc2c(c1)Cc1cc(N)c(Cl)cc1-2,-78,-8,1,/,0,2,/,/
CC(C)(C)[C@H]1C=C(C(=O)Nc2ccccc2)O[C@@H](OCCCCO)C1,65,-12[16.7 µM],-5,0,-1,-6,-3,-48
CCCNC(=O)C[C@H]1CC[C@@H]2[C@H](COc3ccc(NC(=O)NCC)cc3C(=O)N2C)O1,/,3[16.7 µM],/,/,/,/,/,/
C/C(=N\NC(=S)Nc1ccc(C)cc1)c1cccc(N)c1,-12,-8,-5,2,-2,3,/,/
Cc1ccc(N2CC(C(=O)Nc3nccs3)CC2=O)cc1Cl (stereo not given),48,i,-8,2,3,1,59,21
Brc1ccc(N/N=C(/N=Nc2nn[nH]n2)c2ccccc2)cc1,72*,6,-7,0,0,-4,94*,35
CCN(CC)CCCNC(=O)c1cc2cc(Cl)ccc2nc1N,/,0,-4,/,/,/,/,/
Cc1ccc(C)c(OCCC(=O)N2CCN(S(=O)(=O)c3ccc([N+](=O)[O-])cc3)CC2)c1,2,/,-7,-2,2,0,/,/
S=C(Nc1ccc(Br)cc1)Nc1ccc2c(c1)OCCO2,50,-23,0,2,4,2,-85,-79
C[C@@H]1CN([C@H](C)CO)C(=O)c2cc(NC(=O)CCCN(C)C)ccc2O[C@@H]1CN(C)CC1CCCCC1,/,4[16.7 µM],/,/,/,/,/,/
O=S(=O)(NCc1cn2ccsc2n1)c1cccs1,-6,/,1,0,-1,0,/,/
CC(=O)Nc1ccc(NC(=O)COc2ccc(-c3ccc(C#N)cc3)cc2)cc1,7,4,3,-5,-6,1,/,/
O=C(Cc1ccccn1)NCC[C@@H]1CC[C@H](NS(=O)(=O)c2ccc(F)cc2)[C@@H](CO)O1,/,11[16.7 µM],/,/,/,/,/,/
CCC1Sc2ccc(S(=O)(=O)Nc3ccc(OC)c(OC)c3)cc2NC1=O (stereo not given),88*,-4,-9,0,2,-1,81*,57
Cc1ccc(F)cc1S(=O)(=O)N[C@H]1CCN(Cc2ccc(OC(C)C)cc2)C1,/,-8[16.7 µM],/,/,/,/,/,/
